The values that follow come from the array DNA melting data of Ke et al. (doi:10.1101/2024.01.08.574731).

Data set [1] in a line: folding enthalpy; higher = less favourable; fluorescence melt of hairpins on a sequencing array, two-state fit. Conditions: sodium 0.088 M. The procedure, abridged:
(§1)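 Folding enthalpy and melting temperature were estimated with bootstrapped two-state fits and combined across four replicates by inverse-variance weighting, with fitted temperatures raised by 9.35 °C to match UV melts. The data were Cy3 fluorescence of library hairpins, with annealed Cy3 and quencher oligos, on a sequenced MiSeq flow cell in 50 mM Na-HEPES pH 8.0, 25 mM NaCl, imaged in 2.5 °C steps up to 60 °C and normalised to pre-quench Cy3 and control constructs.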

Data set [2] in a line: melting temperature; fluorescence melt of hairpins on a sequencing array, two-state fit, raised by 9.35 °C to match UV melts. Particulars: sodium 0.088 M. In short, it runs like this: as §1

Regarding GATCTCGACCGAGATC ((((((....)))))), the folding enthalpy in data set [1] was -51.9 kcal/mol. The Tm in data set [2] was 56.1 °C.
With GATCTCGAGGAGATC ((((((...)))))), the folding enthalpy in data set [1] was -34.5 kcal/mol. Further, the Tm in data set [2] worked out at 52.8 °C.
For the sequence GATCTCGATGAGATC ((((((...)))))), the folding enthalpy in data set [1] is -37.2 kcal/mol. For the same sequence, the Tm in data set [2] worked out at 53 °C.
As for GATCTCGATTGAGATC ((((((....)))))), the folding enthalpy in data set [1] is -39.4 kcal/mol. For the same sequence, the Tm in data set [2] was 51.7 °C.
For GATCTCGCAAGAGATC ((((((....)))))) the same measures were -37.5 kcal/mol and 67.3 °C.
Take GATCTCGCGGAGATC ((((((...)))))): the folding enthalpy in data set [1] was -35.4 kcal/mol. Also, the Tm in data set [2] came to 54.9 °C.
For GATCTCGCTAGAGATC ((((((....)))))), in data set [1], the folding enthalpy is -43.5 kcal/mol. The Tm in data set [2] is 67.6 °C.
Taken in the same sequence, the figures for GATCTCGCTGAGATC ((((((...)))))) were -43.6 kcal/mol and 53.8 °C.
In the case of GATCTCGCTTGAGATC ((((((....)))))), the folding enthalpy in data set [1] was -36.8 kcal/mol. Besides, the Tm in data set [2] was found to be 54.4 °C.
GATCTCGGAAACGAGACC (.(((((....))))).): the folding enthalpy in data set [1] was -16.5 kcal/mol. For the same sequence, the Tm in data set [2] is 40.7 °C.
As for GATCTCGGAAGAGATC ((((((....)))))), the folding enthalpy in data set [1] was -37.4 kcal/mol. Moreover, the Tm in data set [2] stood at 63.6 °C.
As for GATCTCGGGGAGATC ((((((...)))))), the folding enthalpy in data set [1] was -30.2 kcal/mol. Besides, in data set [2], the Tm was 54.3 °C.
With GATCTCGGTAGAGATC ((((((....)))))), in data set [1], the folding enthalpy is -32.7 kcal/mol. Besides, in data set [2], the Tm turned out to be 66.5 °C.
GATCTCGTAGAGATC ((((((...)))))): the folding enthalpy in data set [1] is -37.2 kcal/mol. For the same sequence, the Tm in data set [2] turned out to be 67.9 °C.
Regarding GATCTCGTCCGAGATC ((((((....)))))), in data set [1], the folding enthalpy was -38.4 kcal/mol. The Tm in data set [2] was determined as 60.5 °C.
Taken in the same sequence, the figures for GATCTCGTCGGAGATC ((((((....)))))) were -43.5 kcal/mol and 54.5 °C.
Regarding GATCTCGTGCGAGATC ((((((....)))))), the folding enthalpy in data set [1] was -54.9 kcal/mol. The Tm in data set [2] worked out at 56.3 °C.
Taken in the same sequence, the figures for GATCTCGTTCGAGATC ((((((....)))))) were -41.4 kcal/mol and 60.9 °C.
For the sequence GATCTCTAAGAGATC ((((((...)))))), the folding enthalpy in data set [1] was -31.5 kcal/mol. In addition, the Tm in data set [2] was found to be 51.5 °C.
Turning to GATCTCTACAGAGATC ((((((....)))))), the folding enthalpy in data set [1] is -45.2 kcal/mol. The Tm in data set [2] amounted to 55.8 °C.
As for GATCTCTACGAGATC ((((((...)))))), the folding enthalpy in data set [1] was -40 kcal/mol. Further, the Tm in data set [2] was found to be 55.1 °C.
GATCTCTACGGAGATC ((((((....)))))): the folding enthalpy in data set [1] was -36 kcal/mol. Moreover, the Tm in data set [2] came out at 55.6 °C.
In the case of GATCTCTCAGGAGATC ((((((....)))))), the folding enthalpy in data set [1] was -48 kcal/mol. For the same sequence, in data set [2], the Tm was 54.2 °C.
In the case of GATCTCTCGAGAGATC ((((((....)))))), the folding enthalpy in data set [1] is -40.5 kcal/mol. Also, the Tm in data set [2] stood at 54.1 °C.
For the sequence GATCTCTCTAGAGATC ((((((....)))))), the folding enthalpy in data set [1] is -37.4 kcal/mol. Further, in data set [2], the Tm was 56.3 °C.
Turning to GATCTCTGCAGAGATC ((((((....)))))), in data set [1], the folding enthalpy was -41.6 kcal/mol. The Tm in data set [2] was 57 °C.
Turning to GATCTCTGGAGAGATC ((((((....)))))), in data set [1], the folding enthalpy is -34.4 kcal/mol. The Tm in data set [2] amounted to 53.1 °C.
GATCTCTGTCGAGATC ((((((....)))))): the folding enthalpy in data set [1] was -37.4 kcal/mol. The Tm in data set [2] was determined as 51.8 °C.
Regarding GATCTCTTATGAGATC ((((((....)))))), the folding enthalpy in data set [1] was -43.4 kcal/mol. Besides, the Tm in data set [2] came to 54.1 °C.
Taken in the same sequence, the figures for GATCTCTTGGGAGATC ((((((....)))))) were -40.4 kcal/mol and 54 °C.
As to GATCTCTTTGGAGATC ((((((....)))))), the folding enthalpy in data set [1] was -44.5 kcal/mol. In addition, the Tm in data set [2] stood at 55.1 °C.
GATCTCTTTTGAGATC ((((((....)))))): in data set [1], the folding enthalpy is -39.2 kcal/mol. Besides, in data set [2], the Tm stood at 55 °C.
With GATCTGACACAGATC ((((((...)))))), in data set [1], the folding enthalpy is -35.7 kcal/mol. In data set [2], the Tm turned out to be 48.1 °C.
Taken in the same sequence, the figures for GATCTGACCACAGATC ((((((....)))))) were -36.3 kcal/mol and 49 °C.
Consider GATCTGAGCTCAGATC ((((((....)))))), for which the folding enthalpy in data set [1] was -51.6 kcal/mol. The Tm in data set [2] came to 55.6 °C.
GATCTGATAACAGATC ((((((....)))))): the folding enthalpy in data set [1] is -35.7 kcal/mol. For the same sequence, the Tm in data set [2] was 47 °C.
With GATCTGATCGCAGATC ((((((....)))))), in data set [1], the folding enthalpy was -11.2 kcal/mol. In addition, the Tm in data set [2] was 42.3 °C.
Taken in the same sequence, the figures for GATCTGATTACAGATC ((((((....)))))) were -40.5 kcal/mol and 50 °C.
